Legend:
[1] = Drug metabolism in rat liver microsomes treated with (S)-N-(4-Amino-6-methylene-5-(4-phenoxyphenyl)-7,8-dihydro-6H-pyrimido[5,4-b]pyrrolizin-7-yl)acrylamide after 3 hrs; format: ADME, microsome
[2] = Drug metabolism in human liver microsomes treated with (S)-N-(4-Amino-6-methylene-5-(4-phenoxyphenyl)-7,8-dihydro-6H-pyrimido[5,4-b]pyrrolizin-7-yl)acrylamide after 3 hrs; format: ADME, microsome
[3] = target: Tyrosine-protein kinase BTK (Homo sapiens, UniProt Q06187); test: Inhibition of recombinant human BTK using Poly(Glu, Tyr) 4:1 as substrate after 1 hr by ELISA
Chain of Tyrosine-protein kinase BTK (Homo sapiens, UniProt Q06187) (Q06187 whole entry): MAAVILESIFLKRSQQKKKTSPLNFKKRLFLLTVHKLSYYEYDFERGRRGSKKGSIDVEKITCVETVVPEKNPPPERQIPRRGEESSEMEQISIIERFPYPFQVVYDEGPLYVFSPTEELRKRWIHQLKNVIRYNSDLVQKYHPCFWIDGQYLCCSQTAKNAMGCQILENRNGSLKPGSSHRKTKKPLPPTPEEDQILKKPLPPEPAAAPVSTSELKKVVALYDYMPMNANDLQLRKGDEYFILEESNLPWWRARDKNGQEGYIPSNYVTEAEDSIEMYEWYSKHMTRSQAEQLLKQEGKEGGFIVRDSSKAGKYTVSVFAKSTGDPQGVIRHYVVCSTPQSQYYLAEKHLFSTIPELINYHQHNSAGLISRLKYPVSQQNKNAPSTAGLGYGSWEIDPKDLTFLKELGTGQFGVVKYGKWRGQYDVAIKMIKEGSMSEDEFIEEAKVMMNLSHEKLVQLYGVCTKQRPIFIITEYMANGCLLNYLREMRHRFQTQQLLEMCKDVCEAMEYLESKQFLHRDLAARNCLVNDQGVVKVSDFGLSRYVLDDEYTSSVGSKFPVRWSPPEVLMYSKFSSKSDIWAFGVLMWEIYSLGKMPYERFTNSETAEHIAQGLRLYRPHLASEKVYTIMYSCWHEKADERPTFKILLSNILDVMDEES

[4] = Drug metabolism in mouse liver microsomes treated with (S)-N-(4-Amino-6-methylene-5-(4-phenoxyphenyl)-7,8-dihydro-6H-pyrimido[5,4-b]pyrrolizin-7-yl)but-2-ynamide after 3 hrs; format: ADME, microsome
[5] = Drug metabolism in human liver microsomes treated with (S)-N-(4-Amino-6-methylene-5-(4-phenoxyphenyl)-7,8-dihydro-6H-pyrimido[5,4-b]pyrrolizin-7-yl)but-2-ynamide after 3 hrs; format: ADME, microsome
[6] = Drug metabolism in rat liver microsomes treated with (S)-N-(4-Amino-6-methylene-5-(4-phenoxyphenyl)-7,8-dihydro-6H-pyrimido[5,4-b]pyrrolizin-7-yl)but-2-ynamide after 3 hrs; format: ADME, microsome
[7] = Drug metabolism in mouse liver microsomes treated with (S)-N-(4-Amino-6-methylene-5-(4-phenoxyphenyl)-7,8-dihydro-6H-pyrimido[5,4-b]pyrrolizin-7-yl)acrylamide after 3 hrs; format: ADME, microsome
[8] = target: Tyrosine-protein kinase BTK (Homo sapiens, UniProt Q06187, C481S); test: Inhibition of recombinant full-length N-terminal His-tagged human BTK C481S mutant expressed in baculovirus infected Sf9 insect cells using Poly(Glu, Tyr) 4:1 as substrate after 1 hr by ELISA
Chain of Tyrosine-protein kinase BTK (Homo sapiens, UniProt Q06187, C481S) (Q06187 2-659 C481S limits assumed): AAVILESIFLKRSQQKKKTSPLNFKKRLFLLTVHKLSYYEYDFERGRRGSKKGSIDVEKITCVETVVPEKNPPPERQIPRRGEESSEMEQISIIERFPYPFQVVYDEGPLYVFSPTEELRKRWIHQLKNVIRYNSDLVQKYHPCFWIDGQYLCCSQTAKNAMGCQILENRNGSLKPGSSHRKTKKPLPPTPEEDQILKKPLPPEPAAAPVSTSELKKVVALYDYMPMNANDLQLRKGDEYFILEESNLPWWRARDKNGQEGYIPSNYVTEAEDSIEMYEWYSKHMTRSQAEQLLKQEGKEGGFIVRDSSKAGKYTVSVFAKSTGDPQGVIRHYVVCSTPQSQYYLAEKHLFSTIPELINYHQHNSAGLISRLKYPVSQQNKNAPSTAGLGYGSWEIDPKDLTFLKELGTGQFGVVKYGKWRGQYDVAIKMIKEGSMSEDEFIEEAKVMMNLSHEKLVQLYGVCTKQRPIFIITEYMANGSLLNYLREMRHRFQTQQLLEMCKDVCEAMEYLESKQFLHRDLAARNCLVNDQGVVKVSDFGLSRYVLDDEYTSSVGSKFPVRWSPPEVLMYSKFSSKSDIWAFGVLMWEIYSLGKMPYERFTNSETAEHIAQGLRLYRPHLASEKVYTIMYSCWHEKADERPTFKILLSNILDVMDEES

[9] = target: Dual specificity mitogen-activated protein kinase kinase; MEK1/2 (Homo sapiens) (UniProt P36507+Q02750); test: Inhibition of human MEK assessed as residual activity at 1 uM relative to control; format: protein assay
Chain of Dual specificity mitogen-activated protein kinase kinase; MEK1/2 (Homo sapiens) (P36507 whole entry, looked up): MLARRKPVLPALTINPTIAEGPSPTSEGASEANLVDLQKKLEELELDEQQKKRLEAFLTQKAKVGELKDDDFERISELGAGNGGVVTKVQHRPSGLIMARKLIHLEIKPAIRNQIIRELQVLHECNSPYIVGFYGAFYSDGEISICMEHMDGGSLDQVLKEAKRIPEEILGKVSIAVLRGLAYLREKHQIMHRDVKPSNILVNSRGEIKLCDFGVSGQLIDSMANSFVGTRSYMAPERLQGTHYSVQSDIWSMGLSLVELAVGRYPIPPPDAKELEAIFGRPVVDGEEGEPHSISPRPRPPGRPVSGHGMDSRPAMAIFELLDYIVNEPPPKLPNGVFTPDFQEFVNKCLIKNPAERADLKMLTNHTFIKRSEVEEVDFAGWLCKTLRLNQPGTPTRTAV
Chain of Dual specificity mitogen-activated protein kinase kinase; MEK1/2 (Homo sapiens) (Q02750 whole entry, looked up): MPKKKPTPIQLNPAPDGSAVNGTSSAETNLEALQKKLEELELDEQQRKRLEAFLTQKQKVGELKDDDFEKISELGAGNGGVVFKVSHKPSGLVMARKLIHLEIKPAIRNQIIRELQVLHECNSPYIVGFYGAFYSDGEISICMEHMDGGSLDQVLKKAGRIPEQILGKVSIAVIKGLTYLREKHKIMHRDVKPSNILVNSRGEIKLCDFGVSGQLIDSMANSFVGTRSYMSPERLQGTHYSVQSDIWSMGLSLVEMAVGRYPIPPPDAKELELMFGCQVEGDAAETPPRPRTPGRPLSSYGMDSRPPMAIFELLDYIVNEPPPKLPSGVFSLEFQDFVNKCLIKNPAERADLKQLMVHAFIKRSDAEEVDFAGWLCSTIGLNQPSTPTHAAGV
Outline: (§1)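 KINOMEscan competition binding panel of 468 kinases with compound at 1 μM. Result is % control = (test − positive control signal)/(DMSO negative − positive control signal) × 100.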

[10] = target: Tyrosine-protein kinase Blk (Homo sapiens, UniProt P51451); test: Inhibition of partial length human BLK expressed in bacteria assessed as residual activity at 1 uM relative to control; outline: as §1
Chain of Tyrosine-protein kinase Blk (P51451 2-505 limits assumed): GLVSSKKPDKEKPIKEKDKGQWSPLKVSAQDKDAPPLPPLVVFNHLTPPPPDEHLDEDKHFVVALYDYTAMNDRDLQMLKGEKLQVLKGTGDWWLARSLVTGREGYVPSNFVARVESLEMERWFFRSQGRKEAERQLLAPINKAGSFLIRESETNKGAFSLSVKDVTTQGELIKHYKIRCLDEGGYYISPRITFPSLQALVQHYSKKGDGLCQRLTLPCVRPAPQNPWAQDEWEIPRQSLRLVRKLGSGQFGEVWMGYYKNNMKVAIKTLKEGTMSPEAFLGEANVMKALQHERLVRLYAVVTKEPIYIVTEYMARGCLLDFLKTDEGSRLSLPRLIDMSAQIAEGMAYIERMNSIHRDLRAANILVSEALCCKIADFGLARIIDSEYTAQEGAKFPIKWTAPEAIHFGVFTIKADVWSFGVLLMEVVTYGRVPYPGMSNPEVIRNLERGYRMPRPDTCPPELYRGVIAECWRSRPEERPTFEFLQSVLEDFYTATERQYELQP

[11] = target: Receptor tyrosine-protein kinase erbB-4 (Homo sapiens, UniProt Q15303); test: Inhibition of partial length human ErbB4 expressed in bacteria assessed as residual activity at 1 uM relative to control; outline: as §1
Chain of Receptor tyrosine-protein kinase erbB-4 (Q15303 whole entry): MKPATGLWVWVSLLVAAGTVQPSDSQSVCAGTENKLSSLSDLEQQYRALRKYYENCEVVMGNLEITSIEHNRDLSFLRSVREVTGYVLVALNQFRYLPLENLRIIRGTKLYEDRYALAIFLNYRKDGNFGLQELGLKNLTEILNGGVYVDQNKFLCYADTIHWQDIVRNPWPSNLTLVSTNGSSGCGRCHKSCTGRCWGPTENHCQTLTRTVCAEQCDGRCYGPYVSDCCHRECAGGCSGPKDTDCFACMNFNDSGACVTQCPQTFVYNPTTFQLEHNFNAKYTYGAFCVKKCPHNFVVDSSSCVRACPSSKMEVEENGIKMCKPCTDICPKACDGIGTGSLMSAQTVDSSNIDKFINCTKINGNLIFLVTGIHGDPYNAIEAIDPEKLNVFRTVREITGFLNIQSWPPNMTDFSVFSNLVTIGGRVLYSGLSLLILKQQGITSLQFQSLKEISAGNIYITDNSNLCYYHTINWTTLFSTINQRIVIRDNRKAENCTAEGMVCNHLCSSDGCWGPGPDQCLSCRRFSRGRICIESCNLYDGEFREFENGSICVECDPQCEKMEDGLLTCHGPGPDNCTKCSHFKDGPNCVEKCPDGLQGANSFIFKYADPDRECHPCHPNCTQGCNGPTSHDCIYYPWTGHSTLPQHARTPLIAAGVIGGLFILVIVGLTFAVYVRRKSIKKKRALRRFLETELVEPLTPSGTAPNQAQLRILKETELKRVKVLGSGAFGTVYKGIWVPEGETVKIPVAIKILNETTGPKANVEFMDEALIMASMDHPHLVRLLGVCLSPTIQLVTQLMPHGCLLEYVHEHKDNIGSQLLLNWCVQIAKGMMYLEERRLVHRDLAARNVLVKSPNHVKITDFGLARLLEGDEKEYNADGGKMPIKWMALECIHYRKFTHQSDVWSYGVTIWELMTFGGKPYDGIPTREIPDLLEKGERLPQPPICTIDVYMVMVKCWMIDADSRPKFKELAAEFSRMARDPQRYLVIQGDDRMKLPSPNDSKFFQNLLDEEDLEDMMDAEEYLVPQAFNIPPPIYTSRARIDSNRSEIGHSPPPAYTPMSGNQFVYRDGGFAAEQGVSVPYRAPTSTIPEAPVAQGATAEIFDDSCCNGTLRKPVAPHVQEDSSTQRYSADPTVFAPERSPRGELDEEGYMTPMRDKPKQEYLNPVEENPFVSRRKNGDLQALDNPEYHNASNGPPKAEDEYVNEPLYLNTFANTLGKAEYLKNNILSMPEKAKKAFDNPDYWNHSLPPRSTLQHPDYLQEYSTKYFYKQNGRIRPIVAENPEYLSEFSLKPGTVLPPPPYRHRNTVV

Ramos = test: Antiproliferative activity against human Ramos cells after 72 hrs by MTT assay; format: functional, cell-based
Outline: (§2)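 Cells grown in RPMI-1640 with FBS at 37 °C, 5% CO2. Seeded and grown 2 h, then treated with various concentrations in PBS solution, each in triplicate, and cultured a further 72 h. Viability read by MTT. IC50 from the Logit method, given as mean ± SD of three independent determinations.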

TMD8 = test: Antiproliferative activity against human TMD8 cells after 72 hrs by MTT assay; format: functional, cell-based; settings: TMD8, 72 h; outline: as §2
[12] = (§3) Oral bioavailability in rat at 3 mg/kg; format: ADME, organism-based; settings: in vivo
Outline: (§4)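 Rats were given compound at 1 mg/kg iv or 3 mg/kg po. Vehicle was DMSO, Tween 80 and normal saline. Values are the average of three determinations.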

[13] = Drug metabolism in mouse liver microsomes assessed as (S)-4-(4-(4,7-diamino-6-methylene-7,8-dihydro-6H-pyrimido[5,4-b]pyrrolizin-5-yl)phenoxy)phenol formation after 3 hrs; format: ADME, microsome
Rattus norvegicus [14] = test: AUC (0 to infinity) in rat at 3 mg/kg, po; format: ADME, organism-based; set-up: dose 3 mg/kg, time infinity, route oral; settings: in vivo
Outline: (§5)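 Rats dosed orally at 3 mg/kg; vehicle DMSO, Tween 80, normal saline; values are the average of three determinations.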

[15] = Drug metabolism in rat liver microsomes assessed as (S)-N-(4-amino-5-(4-(4-hydroxyphenoxy)phenyl)-6-methylene-7,8-dihydro-6H-pyrimido[5,4-b]pyrrolizin-7-yl)-4-hydroxybut-2-ynamide formation after 3 hrs; format: ADME, microsome
Rattus norvegicus [16] = test: Half life in rat at 1 mg/kg, iv; format: ADME, organism-based; settings: in vivo
Outline: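 Rats given 1 mg/kg intravenously; vehicle DMSO, Tween 80, normal saline; values are the average of three determinations.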

[17] = Cmax in rat at 3 mg/kg, po; format: ADME, organism-based; set-up: dose 3 mg/kg, route oral; settings: in vivo; outline: as §5
Rattus norvegicus [18] = test: Volume of distribution at steady state in rat at 1 mg/kg, iv; format: ADME, organism-based; settings: in vivo; outline: as §4
[19] = Drug metabolism in rat liver microsomes assessed as (S)-N-(4-amino-6-methylene-5-(4-phenoxyphenyl)-7,8-dihydro-6H-pyrimido[5,4-b]pyrrolizin-7-yl)-4-hydroxybut-2-ynamide formation after 3 hrs; format: ADME, microsome
[20] = Drug metabolism in mouse liver microsomes assessed as (S)-N-(4-amino-6-methylene-5-(4-phenoxyphenyl)-7,8-dihydro-6H-pyrimido[5,4-b]pyrrolizin-7-yl)-4-hydroxybut-2-ynamide formation after 3 hrs; format: ADME, microsome
[21] = Drug metabolism in human liver microsomes assessed as (S)-N-(4-amino-6-methylene-5-(4-phenoxyphenyl)-7,8-dihydro-6H-pyrimido[5,4-b]pyrrolizin-7-yl)-4-hydroxybut-2-ynamide formation after 3 hrs; format: ADME, microsome
[22] = Tmax in rat at 3 mg/kg, po; format: ADME, organism-based; settings: in vivo; outline: as §4
[23] = Drug metabolism in mouse liver microsomes assessed as (S)-N-(4-amino-5-(4-(4-hydroxyphenoxy)phenyl)-6-methylene-7,8-dihydro-6H-pyrimido[5,4-b]pyrrolizin-7-yl)but-2-ynamide formation after 3 hrs; format: ADME, microsome
[24] = Drug metabolism in human liver microsomes assessed as (S)-N-(4-amino-5-(4-(4-hydroxyphenoxy)phenyl)-6-methylene-7,8-dihydro-6H-pyrimido[5,4-b]pyrrolizin-7-yl)-4-hydroxybut-2-ynamide formation after 3 hrs; format: ADME, microsome
Rattus norvegicus [25] = test: as §3; format: ADME, organism-based; settings: in vivo; outline: as §4
[26] = Drug metabolism in human liver microsomes assessed as (S)-N-(4-amino-5-(4-hydroxyphenyl)-6-methylene-7,8-dihydro-6H-pyrimido[5,4-b]pyrrolizin-7-yl)but-2-ynamide formation after 3 hrs; format: ADME, microsome
[27] = Drug metabolism in rat liver microsomes assessed as (S)-N-(4-amino-5-(4-hydroxyphenyl)-6-methylene-7,8-dihydro-6H-pyrimido[5,4-b]pyrrolizin-7-yl)but-2-ynamide formation after 3 hrs; format: ADME, microsome
[28] = Drug metabolism in rat liver microsomes assessed as (S)-N-(4-amino-5-(4-(4-hydroxyphenoxy)phenyl)-6-methylene-7,8-dihydro-6H-pyrimido[5,4-b]pyrrolizin-7-yl)but-2-ynamide formation after 3 hrs; format: ADME, microsome
Mus musculus = test: Toxicity in CB17 SCID nude mouse xenografted with human TMD8 cells assessed as change in body weight at 25 mg/kg, po qd administered for 13 consecutive days measured during compound dosing up to day 17 post dose; format: organism-based; settings: in vivo

SMILES: C=CC(=O)N[C@@H]1Cn2c(c(-c3ccc(O)cc3)c3c(N)ncnc32)C1=C
- Drug metabolism [1]: Metabolite_Detected
- Drug metabolism [2]: Metabolite_Detected

SMILES: C=CC(=O)N[C@@H]1Cn2c(c(-c3ccc(C(=O)N[C@@H](COC)c4ccccn4)cc3)c3c(N)ncnc32)C1=C
- IC50 [3]: 4.3 nM

SMILES: C=CC(=O)N[C@@H]1Cn2c(c(-c3ccc(C(=O)NCc4ccccn4)cc3)c3c(N)ncnc32)C1=C
- IC50 [3]: 3.1 nM

SMILES: C=C1c2c(-c3ccc(Oc4ccc(O)cc4)cc3)c3c(N)ncnc3n2C[C@H]1NC(=O)C#CC
- Drug metabolism [4]: Metabolite_Detected
- Drug metabolism [5]: Metabolite_Detected
- Drug metabolism [6]: Metabolite_Detected

SMILES: C=CC(=O)N[C@H]1Cn2c(c(-c3ccc(Oc4ccccc4)cc3)c3c(N)ncnc32)C1=C
- IC50 [3]: 6.1 nM

SMILES: C=C1c2c(-c3ccc(Oc4ccc(O)cc4)cc3)c3c(N)ncnc3n2C[C@H]1N
- Drug metabolism [1]: Metabolite_Detected
- Drug metabolism [4]: Metabolite_Detected
- Drug metabolism [7]: Metabolite_Detected

SMILES: C=CC(=O)N[C@@H]1Cn2c(c(-c3ccc(Oc4ccc(F)cc4)cc3)c3c(N)ncnc32)C1=C
- IC50 [3]: 2.2 nM

SMILES: C=CC(=O)N[C@@H]1Cn2c(c(-c3ccc(Oc4ccc(O)cc4)cc3)c3c(N)ncnc32)C1=C
- Drug metabolism [1]: Metabolite_Detected
- Drug metabolism [2]: Metabolite_Detected
- Drug metabolism [7]: Metabolite_Detected

SMILES: C=CC(=O)N[C@@H]1Cn2c(c(-c3ccc(C(=O)N[C@@H](C)c4ccccn4)cc3)c3c(N)ncnc32)C1=C
- IC50 [3]: 50.4 nM

SMILES: C=CC(=O)N[C@@H](C)C(=O)NC1Cn2c(c(-c3ccc(Oc4ccccc4)cc3)c3c(N)ncnc32)C1=C (stereo partly drawn)
- IC50 [3]: 40.1 nM

SMILES: CCC(=O)NC1CCc2c(-c3ccc(Oc4ccccc4)cc3)c3c(N)ncnc3n2C1 (stereo not drawn)
- IC50 [3]: 417 nM

SMILES: C=C1c2c(-c3ccc(Oc4ccccc4)cc3)c3c(N)ncnc3n2C[C@@H]1NC(=O)C#CC
- IC50 [3]: 3.3 nM

SMILES: C=CC(=O)N[C@@H]1Cn2c(c(-c3ccc(Oc4ccc(OC(F)(F)F)cc4)cc3)c3c(N)ncnc32)C1=C
- IC50 [3]: 3.5 nM

SMILES: C=C1c2c(-c3ccc(O)cc3)c3c(N)ncnc3n2C[C@H]1NC(=O)C#CC
- Drug metabolism [5]: Metabolite_Detected
- Drug metabolism [6]: Metabolite_Detected

SMILES: C=CC(=O)NCCC(=O)NC1Cn2c(c(-c3ccc(Oc4ccccc4)cc3)c3c(N)ncnc32)C1=C (stereo not drawn)
- IC50 [3]: 725 nM

SMILES: C=C1c2c(-c3ccc(Oc4ccccc4)cc3)c3c(N)ncnc3n2CC1NC(=O)CC (stereo not drawn)
- IC50 [3]: 62.6 nM

SMILES: C=C1c2c(-c3ccc(Oc4ccccc4)cc3)c3c(N)ncnc3n2CC1NC(=O)/C=C/CN(C)C (stereo not drawn)
- IC50 [3]: 4.3 nM

SMILES: C=CC(=O)N[C@@H]1Cn2c(c(-c3ccc(Oc4ccc(C(F)(F)F)cc4)cc3)c3c(N)ncnc32)C1=C
- IC50 [3]: 7.4 nM

SMILES: C=C1c2c(-c3ccc(Oc4ccc(O)cc4)cc3)c3c(N)ncnc3n2C[C@H]1NC(=O)C#CCO
- Drug metabolism [5]: Metabolite_Detected
- Drug metabolism [6]: Metabolite_Detected

SMILES: C=C1c2c(-c3ccc(Oc4ccccc4)cc3)c3c(N)ncnc3n2C[C@H]1NC(=O)C=CO
- Drug metabolism [1]: Metabolite_Detected
- Drug metabolism [2]: Metabolite_Detected
- Drug metabolism [7]: Metabolite_Detected

SMILES: C=C1c2c(-c3ccc(Oc4ccccc4)cc3)c3c(N)ncnc3n2C[C@H]1NC(=O)C#CCO
- Drug metabolism [4]: Metabolite_Detected
- Drug metabolism [5]: Metabolite_Detected
- Drug metabolism [6]: Metabolite_Detected

SMILES: C=C1c2c(-c3ccc(Oc4ccccc4)cc3)c3c(N)ncnc3n2CC1NC(=O)C#CC (racemic)
- IC50 [3]: 2.1 nM

SMILES: C=C1c2c(-c3ccc(Oc4ccccc4)cc3)c3c(N)ncnc3n2C[C@H]1NC(=O)C(O)CO (stereo partly drawn)
- Drug metabolism [1]: Metabolite_Detected
- Drug metabolism [2]: Metabolite_Detected
- Drug metabolism [7]: Metabolite_Detected

SMILES: C=CC(=O)N[C@@H]1Cn2c(c(-c3ccc(C(=O)Nc4cc(C(F)(F)F)ccn4)cc3)c3c(N)ncnc32)C1=C
- IC50 [3]: 0.8 nM

SMILES: C=C1c2c(-c3ccc(Oc4ccccc4)cc3)c3c(N)ncnc3n2CC1N (stereo not drawn)
- IC50 [3]: > 1000 nM

SMILES: C=CC(=O)NC1Cn2c(c(-c3ccc(Oc4ccccc4)cc3)c3c(N)ncnc32)C1=C (racemic)
- IC50 [8]: 464 nM
- Activity [9]: < 1%
- Activity [10]: < 1%
- IC50 [3]: 2.8 nM
- Activity [11]: < 1%

SMILES: C=CC(=O)N[C@@H]1Cn2c(c(-c3ccc(Oc4ccc(C(C)(C)C)cc4)cc3)c3c(N)ncnc32)C1=C
- IC50 [3]: 3.7 nM

SMILES: C=CC(=O)N[C@@H]1Cn2c(c(-c3ccc(C(=O)Nc4ccccn4)cc3)c3c(N)ncnc32)C1=C
- IC50 (Ramos): 14300 nM
- IC50 (TMD8): 4 nM
- bioavailability [12]: 8.24%
- IC50 [3]: 0.5 nM

SMILES: C=CC(=O)NC1(C(=O)NC2Cn3c(c(-c4ccc(Oc5ccccc5)cc4)c4c(N)ncnc43)C2=C)CC1 (stereo not drawn)
- IC50 [3]: 23.8 nM

SMILES: C=CC(=O)NCC(=O)NC1Cn2c(c(-c3ccc(Oc4ccccc4)cc3)c3c(N)ncnc32)C1=C (stereo not drawn)
- IC50 [3]: 23.6 nM

SMILES: C=C1c2c(-c3ccc(Oc4ccccc4)cc3)c3c(N)ncnc3n2C[C@H]1NC(=O)C#CC
- Drug metabolism [13]: Metabolite_Detected
- AUC (Rattus norvegicus [14]): 557 ng·h/mL
- Drug metabolism [15]: Metabolite_Detected
- t1/2 (Rattus norvegicus [16]): 32.4 min
- Cmax [17]: 340 ng/mL
- Vdss (Rattus norvegicus [18]): 1.39 L/kg
- Drug metabolism [19]: Metabolite_Detected
- Drug metabolism [20]: Metabolite_Detected
- Drug metabolism [21]: Metabolite_Detected
- Tmax [22]: 15 min
- Drug metabolism [23]: Metabolite_Detected
- Drug metabolism [24]: Metabolite_Detected
- F (Rattus norvegicus [25]): 35.8%
- Drug metabolism [26]: Metabolite_Detected
- Drug metabolism [27]: Metabolite_Detected
- IC50 [3]: 0.4 nM
- Drug metabolism [28]: Metabolite_Detected

SMILES: C=CC(=O)N1CCC[C@@H](n2nc(-c3ccc(Oc4ccccc4)cc3)c3c(N)ncnc32)C1 [IBRUTINIB]
- AUC (Rattus norvegicus [14]): 57 ng·h/mL
- IC50 (Ramos): 920 nM
- Activity (Mus musculus): Non-Toxic
- IC50 (TMD8): 10 nM

Reference: ChEMBL document CHEMBL4184325, “Discovery of 4,7-Diamino-5-(4-phenoxyphenyl)-6-methylene-pyrimido[5,4- b]pyrrolizines as Novel Bruton's Tyrosine Kinase Inhibitors” (J Med Chem, 2018)
